# From BindingDB's records for doi:10.1021/jm049010r (University of Florida, 2005)
# pEC50: −log10 of the molar value.
# Biological target: Melanocortin receptor 4 (Mus musculus, UniProt P56450)
# Assay: Effective concentration for mouse Melanocortin-4 receptor
# Method in brief: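 HEK-293 cells stably expressing mouse melanocortin receptors (G418-selected) were transiently transfected with a CRE/β-galactosidase reporter. Lysates were incubated with ONPG at 37° and read at OD405. Signals were normalized to relative protein (OD595) and to forskolin response. EC50 came from nonlinear least-squares fits of duplicate experiments in quadruplet or more.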
# Melanocortin receptor 4, sequence (P56450 whole entry): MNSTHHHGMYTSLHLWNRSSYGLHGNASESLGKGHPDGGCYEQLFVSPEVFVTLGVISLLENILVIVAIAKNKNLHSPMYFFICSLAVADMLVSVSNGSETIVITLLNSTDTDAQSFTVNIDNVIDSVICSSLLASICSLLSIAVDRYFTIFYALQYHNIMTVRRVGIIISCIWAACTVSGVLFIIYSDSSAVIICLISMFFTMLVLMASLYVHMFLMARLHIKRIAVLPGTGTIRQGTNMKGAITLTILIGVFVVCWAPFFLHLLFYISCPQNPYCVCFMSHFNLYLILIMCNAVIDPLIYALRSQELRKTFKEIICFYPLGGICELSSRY
row,pEC50,SMILES
1,9.24,C[C@@H]1NC(=O)[C@H](CC(N)=O)NC(=O)[C@H](Cc2c[nH]c3ccccc23)NC(=O)[C@H](CCCNC(=N)N)NC(=O)[C@@H](Cc2cccc3ccccc23)NC(=O)[C@H](Cc2cnc[nH]2)NC(=O)[C@@H](NC(=O)[C@@H](N)Cc2ccc(O)cc2)CC(=O)N([C@@H](Cc2ccc(O)cc2)C(N)=O)C(C)(C(=O)O)NC(=O)[C@H](Cc2ccccc2)NC1=O (some centres not stated)
2,9.24,C[C@@H]1NC(=O)[C@H](CC(N)=O)NC(=O)[C@H](Cc2c[nH]c3ccccc23)NC(=O)[C@H](CCCNC(=N)N)NC(=O)[C@@H](Cc2ccc(-c3ccccc3)cc2)NC(=O)[C@H](Cc2cnc[nH]2)NC(=O)[C@@H](NC(=O)[C@@H](N)Cc2ccc(O)cc2)CC(=O)N([C@@H](Cc2ccc(O)cc2)C(N)=O)C(C)(C(=O)O)NC(=O)[C@H](Cc2ccccc2)NC1=O (some centres not stated)
